Reference: ChEMBL document CHEMBL1155156, “In vitro interactions between apricitabine and other deoxycytidine analogues” (Antimicrob Agents Chemother, 2007)

What was measured:
[1] = tested on: Human immunodeficiency virus; test: Antiviral activity against HIV in PBMCs assessed as inhibition of viral replication; format: functional, organism-based; conditions: Human immunodeficiency virus 1
PBMC [2] = test: Drug level in human resting PBMC assessed as apricitabine monophosphate level at 2.6 uM after 24 hrs; format: ADME, cell-based
Summary of the method: (§1)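 Unstimulated PBMC from a single healthy donor, cultured in RPMI 1640 + 10% heat-inactivated FBS, seeded at 1.0 × 10⁶ cells/ml and incubated 24 h with 2.6 μM ³H-labelled nucleoside alone. Cold PBS washes, 60% methanol extraction at −20°C overnight, C18 reverse-phase HPLC (7.5 mM sodium dihydrogen phosphate, pH 6.8) with online radiodetection. Intracellular parent, MP, DP, TP reported as μM (1 pmol/10⁶ cells ≈ 1 μM).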

[3] = tested on: Human immunodeficiency virus 1; test: Antiviral activity against HIV1 with reverse transcriptase M184V mutation in human phytohemagglutininin-activated PBMC assessed as inhibition of viral replication; format: functional, organism-based
Summary of the method: (§2)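 PBMC from one healthy donor, stimulated 3 days with PHA (5 μg/ml) plus IL-2 (10 U/ml), infected with HIV-1 M184V at MOI 0.02 for 3 h at 37°C, washed, 2 × 10⁵ cells/well into drug-containing medium. Half the medium renewed with drug at day 4. Day 7 supernatant RT activity measured on poly(rA)(dT) with [³H]dTTP. Triplicates.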

PBMC [4] = test: Drug level in human phytohemagglutininin-activated PBMC at 2.6 uM after 24 hrs; format: ADME, cell-based
Summary of the method: (§3)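 Single healthy donor PBMC from Ficoll-type separation with hypotonic erythrocyte lysis, cultured in RPMI 1640 + 10% heat-inactivated FBS and stimulated 72 h with PHA-M 5 μg/ml plus IL-2 10 U/ml. Seeded at 0.75 × 10⁶ cells/ml and exposed 24 h to 2.6 μM ³H-labelled nucleoside alone. Cells washed cold, extracted in 60% methanol, analysed by C18 reverse-phase HPLC (7.5 mM NaH2PO4, pH 6.8) with online radioactivity detection. Parent and MP/DP/TP expressed as μM (1 pmol/10⁶ cells ≈ 1 μM).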

[5] = tested on: Human immunodeficiency virus; test: Antiviral activity against HIV in T cells assessed as inhibition of viral replication; format: functional, organism-based; conditions: Human immunodeficiency virus 1, T-cell
PBMC [6] = test: Drug level in human resting PBMC assessed as apricitabine triphosphate level at 2.6 uM after 24 hrs; format: ADME, cell-based; summary of the method: as §1
PBMC [7] = test: Drug level in human phytohemagglutininin-activated PBMC assessed as apricitabine diphosphate level at 2.6 uM after 24 hrs; format: ADME, cell-based; summary of the method: as §3
PBMC [8] = test: Drug level in human resting PBMC assessed as apricitabine diphosphate level at 2.6 uM after 24 hrs; format: ADME, cell-based; summary of the method: as §1
PBMC [9] = test: Drug level in human phytohemagglutininin-activated PBMC assessed as apricitabine triphosphate level at 2.6 uM after 24 hrs; format: ADME, cell-based; summary of the method: as §3
PBMC [10] = test: Drug level in human resting PBMC at 2.6 uM after 24 hrs; format: ADME, cell-based; summary of the method: as §1
PBMC [11] = test: Drug level in human phytohemagglutininin-activated PBMC assessed as apricitabine monophosphate level at 2.6 uM after 24 hrs; format: ADME, cell-based; summary of the method: as §3
PBMC [12] = test: Drug level in human phytohemagglutininin-activated PBMC assessed as Lamivudine monophosphate level at 2.6 uM after 24 hrs; format: ADME, cell-based; summary of the method: as §3
PBMC [13] = test: Drug level in human resting PBMC assessed as Lamivudine triphosphate level at 2.6 uM after 24 hrs; format: ADME, cell-based; summary of the method: as §1
PBMC [14] = test: Drug level in human phytohemagglutininin-activated PBMC assessed as Lamivudine diphosphate level at 2.6 uM after 24 hrs; format: ADME, cell-based; summary of the method: as §3
PBMC [15] = test: Drug level in human resting PBMC assessed as Lamivudine monophosphate level at 2.6 uM after 24 hrs; format: ADME, cell-based; summary of the method: as §1
PBMC [16] = test: Drug level in human phytohemagglutininin-activated PBMC assessed as Lamivudine triphosphate level at 2.6 uM after 24 hrs; format: ADME, cell-based; summary of the method: as §3
[17] = tested on: Human immunodeficiency virus 1; test: Antiviral activity against HIV1 with reverse transcriptase M184V mutation in human phytohemagglutininin-activated PBMC assessed as inhibition of viral replication at 200 uM; format: functional; summary of the method: as §2
[18] = tested on: Human immunodeficiency virus 1; test: Antiviral activity against HIV1 with reverse transcriptase M184V mutation in human phytohemagglutininin-activated PBMC assessed as inhibition of viral replication at 60 uM; format: functional; summary of the method: as §2
PBMC [19] = test: Drug level in human resting PBMC assessed as Lamivudine diphosphate level at 2.6 uM after 24 hrs; format: ADME, cell-based; summary of the method: as §1

Compound | EC50 [1] [nM] | Drug uptake (PBMC [2]) [µM] | EC50 [3] [nM] | EC90 [3] [nM] | Drug uptake (PBMC [4]) [µM] | EC50 [5] [nM] | Drug uptake (PBMC [6]) [µM] | Drug uptake (PBMC [7]) [µM] | Drug uptake (PBMC [8]) [µM] | Drug uptake (PBMC [9]) [µM] | Drug uptake (PBMC [10]) [µM] | Drug uptake (PBMC [11]) [µM] | Drug uptake (PBMC [12]) [µM] | Drug uptake (PBMC [13]) [µM] | Drug uptake (PBMC [14]) [µM] | Drug uptake (PBMC [15]) [µM] | Drug uptake (PBMC [16]) [µM] | inhibition at 200 µM [17] [%] | inhibition at 60 µM [18] [%] | Drug uptake (PBMC [19]) [µM]
Nc1ccn([C@H]2CO[C@@H](CO)S2)c(=O)n1 [APRICITABINE] | 100 | 0.11 | 1900 | 11900 | 1.19 | 1000 | 0.33 | 0.69 | 0.58 | 0.54 | 0.39 | 0.23 | – | – | – | – | – | – | – | –
Nc1ccn([C@@H]2CS[C@H](CO)O2)c(=O)n1 [LAMIVUDINE] | – | – | 68000 | – | 0.18 | – | – | – | – | – | 0.1 | – | 0.52 | 0.73 | 1.66 | 0.12 | 0.66 | 45 | 45 | 1.01
